Screens deposited in PubChem BioAssay by The Scripps Research Institute Molecular Screening Center.
ABHD4 inh – ABHD4 inhibitors, primary screen, biochemical, fluorescence polarization, mouse; (Lyso)-N-acylphosphatidylethanolamine lipase (Mus musculus), Q8VD66; 370,000 compounds, 0.54% hits; purified mABHD4, FP-Rh probe fluorescence polarization; inhibition, % at 8.92 µM;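 active means inhibition exceeding the mean over every tested compound plus 3 SD, cut at about 30% in these data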;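 further: 0% = plate median of compound wells and 100% = S159A mutant with DMSO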
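System: mouse ABHD4 enzyme, wild type / Medium: HEPES pH 7.0, NaCl, Pluronic buffer / Reagent: FP-Rh activity-based fluorescent probe / Control set: S159A mutant high control, sample median low control / Detection: fluorescence polarization with parallel and perpendicular emission, 525/598 nm / Schedule: 45 min + 60 min at 25 °C / Compound dosing: 8.92 µM, single dose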
SIAE primary – human SIAE inhibitors, primary screen, biochemical, fluorescence polarization, FP-Rh probe, 1536-well HTS. Sialate O-acetylesterase (Homo sapiens), Q9HAT2. SIAE FP-Rh probe binding. inhibition, % at 9.66 µM. 370,000 compounds, 0.69% hits;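 active means inhibition above a cutoff: mean of compounds within the control limits plus 3 SD of those, cut at about 17% in these data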;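 further: 0% = plate median of compound wells and 100% = probe without SIAE protein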
TCR-CD3 inh – inhibitors of human TCR-CD3 interaction, primary screen, biochemical, fluorescence, TAMRA-labeled TCR probe. 360,000 compounds, 0.37% hits. inhibition, % at 9.4 µM. T-cell receptor (TCR). AID 651800, 2012; in the data active means inhibition above about 19%;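 further: recombinant mutant TCR 2C K166C tagged with TAMRA read by polarization; 0% = receptor in buffer alone and 100% = receptor with positive control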
HTRA1 inh – HTRA1 serine protease inhibitors, primary screen, biochemical, fluorescence polarization, HTS | Q92743 | AID 504803, 2011 | inhibition, % at 5.96 µM | recombinant HTRA1, FP-rhodamine activity-based probe | 340,000 compounds, 0.5% hits; in the data active means inhibition above about 36%;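 further: 0% = enzyme with DMSO and 100% = wells lacking enzyme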
PRMT1 inh – PRMT1 methyltransferase inhibitors, primary screen, biochemical, fluorescence polarization. inhibition, % at 2.79 µM. 370,000 compounds, 1.3% hits. recombinant PRMT1, activity-based probe fluorescence polarization. Protein arginine N-methyltransferase 1 (Homo sapiens), Q99873;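 active means inhibition above about 21% made by adding two undisclosed values, limit read from the data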
Target sequence (Q99873 whole entry, looked up): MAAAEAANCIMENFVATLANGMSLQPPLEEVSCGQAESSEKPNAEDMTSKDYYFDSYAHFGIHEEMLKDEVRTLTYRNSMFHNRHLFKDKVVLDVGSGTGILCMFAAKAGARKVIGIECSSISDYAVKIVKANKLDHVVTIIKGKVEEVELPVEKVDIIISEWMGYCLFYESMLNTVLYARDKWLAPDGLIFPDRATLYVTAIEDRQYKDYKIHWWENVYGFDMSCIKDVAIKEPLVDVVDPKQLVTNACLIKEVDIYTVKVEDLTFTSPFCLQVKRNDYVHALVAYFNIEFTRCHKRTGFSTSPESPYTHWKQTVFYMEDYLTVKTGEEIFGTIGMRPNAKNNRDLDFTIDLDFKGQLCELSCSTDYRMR
PRMT1 confirm – PRMT1 methyltransferase inhibitors, confirmation, biochemical, fluorescence polarization, triplicate; inhibition, % at 2.79 µM; recombinant His-PRMT1, activity-based probe fluorescence polarization; shares compounds with PRMT1 inh; AID 687036, 2013; 3,300 compounds, 42% hits;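 active means mean inhibition across replicates above the hit cutoff derived for the earlier primary screen, cut at about 22% in these data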
Starred values were filed as active, the others as inactive. Only some compounds are listed: those with a hit (about 2.6% of all), similar ones and a draw of the others.

For CC(=O)NC(Cc1c[nH]c2ccccc12)C(=O)N/N=C/c1ccccc1 (stereo not given) the results were ABHD4 inh 7, SIAE primary 0, TCR-CD3 inh -2, HTRA1 inh -3 and PRMT1 inh 0.
`O=C(NCc1ccc(F)c(F)c1)C1CCC(CNS(=O)(=O)c2cccc3cccnc23)CC1` (stereo not given) gave ABHD4 inh -9, SIAE primary 3 and PRMT1 inh 7.
For CCCCC(=O)Nc1c(O)c2ccccc2[nH]c1=O the results were ABHD4 inh -3, SIAE primary -1, TCR-CD3 inh -4, HTRA1 inh 4, PRMT1 inh 31* and PRMT1 confirm -3.
Screening Cc1ccc2nc(-c3ccc(NC(=O)CSc4nnc(-c5ccccc5)n4Cc4ccco4)cc3)sc2c1 returned ABHD4 inh -42, SIAE primary -50, PRMT1 inh 25* and PRMT1 confirm 19.
For CCOc1ccc(N2C(=O)CC(NC3CCCCNC3=O)C2=O)cc1 (stereo not given) the results were ABHD4 inh -9, SIAE primary -1, TCR-CD3 inh 0, HTRA1 inh -1, PRMT1 inh 44* and PRMT1 confirm 0.
CCOC(=O)c1c(-c2ccco2)csc1NC(=O)COC(=O)c1cnccn1 was read as ABHD4 inh 2, SIAE primary -11, TCR-CD3 inh 11, HTRA1 inh -11, PRMT1 inh 25* and PRMT1 confirm 7.
For Clc1ccc(Cl)c(-c2nn3c(COc4ccccc4)nnc3s2)c1 the results were ABHD4 inh 1, SIAE primary -3, TCR-CD3 inh -7, HTRA1 inh 0, PRMT1 inh 28* and PRMT1 confirm 0.
CCOC(=O)c1c(N)sc(N)c1C(=O)OCC was read as ABHD4 inh -1, SIAE primary 7, TCR-CD3 inh -5, HTRA1 inh 6, PRMT1 inh 31* and PRMT1 confirm 56*.
For COc1ccc2[nH]cc(CC(=O)O)c2c1 the results were ABHD4 inh -4, SIAE primary 6, TCR-CD3 inh -6, HTRA1 inh 2 and PRMT1 inh 8.
Screening CC(C)=C1C2CCC1C1C(=O)N(c3ccc4c(c3)OCO4)C(=O)C21 (stereo not given) returned ABHD4 inh 0, SIAE primary -1, TCR-CD3 inh -1, HTRA1 inh 8 and PRMT1 inh -3.
Screening C#CCNc1cc(-c2ccccc2)nc2ncnn12 returned ABHD4 inh 5, SIAE primary 2, TCR-CD3 inh -1, HTRA1 inh 8 and PRMT1 inh 2.
`COc1ccc(C2Nc3ccccc3C(=O)N2Cc2ccccc2)cc1COc1ccc(NC(C)=O)cc1` (stereo not given) gave ABHD4 inh -22, SIAE primary 1 and PRMT1 inh -1.
COc1ccc(OCCSc2nc3ccccc3n2CC(=O)O)cc1 was read as ABHD4 inh -3, SIAE primary 5, TCR-CD3 inh -4, HTRA1 inh 4 and PRMT1 inh 0.
CC1(C)Cc2c(c(N3CCOCC3)nc3sc(C(N)=O)c(N)c23)CO1 was read as ABHD4 inh 0, SIAE primary 4, TCR-CD3 inh -11, HTRA1 inh 0, PRMT1 inh 37* and PRMT1 confirm 7.
COc1ccc(N2CCCN(CC(=O)Nc3ccc(Cl)c(Cl)c3)CC2)cc1 was read as ABHD4 inh 11, SIAE primary 1 and PRMT1 inh 8.
Screening Oc1c(CN2CCOCC2)cc(CN2CCOCC2)c(O)c1O returned ABHD4 inh 14, SIAE primary 9, TCR-CD3 inh 13, HTRA1 inh 17, PRMT1 inh 35* and PRMT1 confirm 83*.
For CC/C(=C/c1sc2ccc(C)cc2[n+]1CCO)SC the results were ABHD4 inh 2, SIAE primary 1, TCR-CD3 inh 3, HTRA1 inh 2, PRMT1 inh 52* and PRMT1 confirm 17.
`CC(=O)N(c1ccc2oc(=O)sc2c1)S(=O)(=O)c1cccs1` gave ABHD4 inh 12, SIAE primary 0, TCR-CD3 inh -5, HTRA1 inh 3, PRMT1 inh 94* and PRMT1 confirm 57*.
`Cc1cc(N2CCN(CC(C)(C)O)C[C@@H]2C)ccc1N1CCN(Cc2ccccc2)[C@H](C)C1` gave ABHD4 inh 9, SIAE primary 2, TCR-CD3 inh 10 and PRMT1 inh 0.
`Cn1c(=O)[nH]c(=O)c2c1nc(SCCN1CCCCC1)n2CCCc1ccccc1` gave ABHD4 inh 0, SIAE primary 0, TCR-CD3 inh 3, HTRA1 inh -2, PRMT1 inh 57* and PRMT1 confirm 46*.
`COc1ccc(C(=O)C2(C(=O)Nc3cc(C)cc(C)c3)CC(c3ccccn3)=NO2)cc1` (stereo not given) gave ABHD4 inh -16, SIAE primary -3 and PRMT1 inh -2.
For O=C1NC(=O)/C(=C\c2ccc(N3CCOCC3)o2)N1 the results were ABHD4 inh 6, SIAE primary 6, TCR-CD3 inh 2, HTRA1 inh 2, PRMT1 inh 30* and PRMT1 confirm 12.
`COC(=O)C1CN(Cc2cn(CCC3OCCO3)nn2)CCS(=O)(=O)N1Cc1ccccc1` (stereo not given) gave ABHD4 inh 4, SIAE primary 0 and PRMT1 inh -2.
O=C1CN(C(=O)CSc2ccccn2)c2ccccc2N1 was read as ABHD4 inh 5, SIAE primary 9, TCR-CD3 inh 2, HTRA1 inh 4 and PRMT1 inh -3.
O=C(CCCSc1ccc(Cl)cc1)Nc1cc(S(=O)(=O)N2CCOCC2)ccc1O was read as ABHD4 inh 10, SIAE primary -8, TCR-CD3 inh -3, HTRA1 inh -5, PRMT1 inh 49* and PRMT1 confirm 22*.
`Cc1[nH]n(-c2ccccc2)c(=S)c1C=Nc1ccc([N+](=O)[O-])cc1` gave ABHD4 inh 5, SIAE primary 2, TCR-CD3 inh 0, HTRA1 inh 0, PRMT1 inh 87* and PRMT1 confirm 96*.
